Screening data deposited in PubChem BioAssay by several laboratories.
Sampled rows, rich in hits. Any-hit rate of the full collection: about 2.5%.
NR2E3 ag-1 = agonists of human NR2E3 nuclear receptor; Q9Y5X4; CHO-S Gal4-NCOR/VP16-NR2E3 two-hybrid, luciferase; inhibition of corepressor binding, % at 3.98 µM; 360,000 compounds, 0.35% hits; AID 602229;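 active = inhibition above the mean of all tested compounds plus 3 SD, cut at about 70% in these data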;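 note: higher means lower luciferase signal from less NR2E3 corepressor binding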
proKLK7 act = activates the human kallikrein-7 zymogen | 370,000 compounds, 0.9% hits | activation, % at 7 µM | P49862 | purified proKLK7, EDANS-DABCYL substrate fluorescence; 100% is mature enzyme control, 0% vehicle | AID 652039;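 active = activation above the mean of all tested compounds plus 3 SD, computed per campaign excluding outliers beyond control limits, cut at about 13% in these data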
ADAM17 inh = inhibitors of human ADAM17; recombinant ADAM17, EDANS/DABCYL FRET peptide cleavage; inhibition, % at 6.95 µM; 370,000 compounds, 0.83% hits;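 active = inhibition above the mean of compounds lying between control limits plus 3 SD, set per campaign, cut at about 8.5% in these data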
JMJD2C inh = blocks human GASC-1 demethylase activity. AID 2099. inhibition, % at 2.35 µM. 330,000 compounds, 0.069% hits. Q9H3R0. GST-JMJD2C(1-420) H3K9me3 demethylation, DELFIA europium;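 active = more than half of a compound's replicate wells show inhibition beyond 50%, single wells judged on their own value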;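 note: signal counts dimethyl H3K9 product captured on neutravidin plate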
ADAM10 inh = ADAM10 inhibition, QFRET primary screen | O14672 | 370,000 compounds, 0.62% hits | inhibition, % at 7 µM | recombinant ADAM10, EDANS/DABCYL FRET peptide cleavage, 3 h | AID 720582;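 active = inhibition above a per-campaign cutoff equal to the mean of compounds falling between control-based bounds plus 3 SD, cut at about 20% in these data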
Target sequence (O14672 214-748 limits assumed): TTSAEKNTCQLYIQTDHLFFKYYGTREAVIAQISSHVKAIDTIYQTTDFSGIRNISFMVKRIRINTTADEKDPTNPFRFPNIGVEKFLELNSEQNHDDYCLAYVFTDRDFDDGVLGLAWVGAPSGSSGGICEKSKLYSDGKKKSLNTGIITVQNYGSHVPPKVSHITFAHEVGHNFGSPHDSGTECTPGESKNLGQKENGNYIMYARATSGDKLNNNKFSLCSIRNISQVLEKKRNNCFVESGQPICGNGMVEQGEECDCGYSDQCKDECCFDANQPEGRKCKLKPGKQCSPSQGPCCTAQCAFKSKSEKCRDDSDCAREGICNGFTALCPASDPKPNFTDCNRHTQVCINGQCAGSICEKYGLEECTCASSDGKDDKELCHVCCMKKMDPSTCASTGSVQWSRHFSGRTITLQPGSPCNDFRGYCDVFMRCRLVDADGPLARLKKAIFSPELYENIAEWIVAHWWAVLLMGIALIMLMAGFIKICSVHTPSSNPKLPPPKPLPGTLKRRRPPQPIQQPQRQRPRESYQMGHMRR
NR2E3 ag-2 = NR2E3 (human) agonism. Q9Y5X4. GST-NR2E3/biotin-RetCOR TR-FRET, 1536-well. inhibition of corepressor binding, % at 4.78 µM. 320,000 compounds, 0.12% hits. AID 2300;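 active = percent inhibition above the cutoff of mean plus 3 SD of all tested compounds, set per screening campaign, cut at about 20% in these data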
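System: GST-tagged NR2E3 plus biotinylated RetCOR corepressor; Amount: 1.35 nM GST-tagged NR2E3 final; Dosing: single nominal compound dose of 4.8 µM; Schedule: 5 h incubation at 4 °C; Technique: TR-FRET with europium anti-GST and streptavidin-D2, 340 nm excitation; Controls: biotin wells as high control, 0.6% DMSO wells as low control.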
NR2E3 agonist cf = NR2E3 (human) agonism, confirmation; activation (reported as inhibition), % at 3.98 µM; 360 compounds, 39% hits; cell-free NR2E3 corepressor release, TR-FRET, 5 h; shares compounds with NR2E3 ag-2; in the data active = activation above about 20%
PPARg-NCOR2 ag = counter-screen for NR2E3 agonists: human PPARgamma-NCOR2 interaction agonists | AID 504787 | TR-FRET PPARg-NCOR2 coregulator interaction, biochemical | 360 compounds, 45% hits | inhibition, % at 3.98 µM | shares compounds with NR2E3 ag-2; in the data active = inhibition above about 20%
Of the large screens only hits and unclear results are named; the others gave an inactive call (follow-up assays come after a bar, where shown).

O=C(C1=C(O)C(=O)N(CCc2ccccc2)C1c1ccncc1)c1cc2ccccc2o1 (stereo unspecified)	NR2E3 ag-2 34 | NR2E3 agonist cf 31 | PPARg-NCOR2 ag 31
CC(C)(C)NC(=O)C1c2ccccc2OCC(=O)N1CCCN1CCOCC1 (stereo unspecified)	none (no result: JMJD2C inh, NR2E3 ag-2)
Cc1cc(C(=O)NC2CCCc3c2cnn3-c2ccc(C)c(C)c2)no1 (stereo unspecified)	none
N#CCCSc1ncnc2c1oc1ccccc12	NR2E3 ag-2 20.8 | NR2E3 agonist cf inactive | PPARg-NCOR2 ag inactive
C=CCOc1ccc(C2C(C(=O)c3ccc(C)o3)=C(O)C(=O)N2Cc2cccnc2)cc1 (stereo unspecified)	NR2E3 ag-2 20 | NR2E3 agonist cf inactive | PPARg-NCOR2 ag inactive
O=C1OCC2=Nc3cccc4cccc(c34)N12	none (no result: NR2E3 ag-1, JMJD2C inh, NR2E3 ag-2)
CCN(CC)CCN1C(=O)C(O)=C(C(=O)c2cc3ccccc3o2)C1c1cccnc1 (stereo unspecified)	NR2E3 ag-2 28 | NR2E3 agonist cf 27 | PPARg-NCOR2 ag 28
O=C(Nc1ccc(S(=O)(=O)Nc2ncccn2)cc1)c1cccc(S(=O)(=O)N2CCCC2)c1	none
Cc1cccc(C)c1NC(=O)CCCCCC1NC(=O)NC1C (stereo unspecified)	NR2E3 ag-2 47 | NR2E3 agonist cf 35 | PPARg-NCOR2 ag inactive
Cc1c(C(=O)NCc2ccc(F)cc2)sc(=O)n1Cc1ccc(Cl)c(Cl)c1	none (no result: JMJD2C inh, NR2E3 ag-2)
O=C(Cn1cnc2c(NCc3ccccc3)ncnc21)N1CCN(c2ccccn2)CC1	none (no result: JMJD2C inh, NR2E3 ag-2)
COc1ccc(NC(=O)CCNS(=O)(=O)c2cc(Br)ccc2Br)cc1S(N)(=O)=O	NR2E3 ag-2 23 | NR2E3 agonist cf inactive | PPARg-NCOR2 ag inactive
CCCn1nnnc1SCC(=O)NCc1ccc2c(c1)OCO2	JMJD2C inh 62
COc1ccc(CNC(=O)CSc2nnnn2Cc2ccccc2)cc1	JMJD2C inh 52
CCCc1cc(=O)n2[nH]c(C)c(-c3ccc(OC)cc3)c2n1	none
COc1cccc2cc(C(=O)C3=C(O)C(=O)N(CCN4CCOCC4)C3c3cccs3)oc12 (stereo unspecified)	NR2E3 ag-2 24 | NR2E3 agonist cf 21 | PPARg-NCOR2 ag inactive
O=C(C1=C(O)C(=O)N(CCN2CCOCC2)C1c1cccc([N+](=O)[O-])c1)c1cc2ccccc2o1 (stereo unspecified)	none (no result: JMJD2C inh, NR2E3 ag-2)
Cc1cccc(-c2noc(CCCC(=O)NC3CCCC3)n2)c1	none
Cc1cccc(NC(=O)CC2Nc3cccc4cccc(c34)NC2=O)c1 (stereo unspecified)	JMJD2C inh 51
O=c1oc2c(O)c(O)cc3c(=O)oc4c(O)c(O)cc1c4c23	NR2E3 ag-2 37.6 (no result: proKLK7 act, ADAM17 inh, JMJD2C inh, ADAM10 inh) | NR2E3 agonist cf 33.9
CN(C)CCN1C(=O)C(O)=C(C(=O)c2cc3ccccc3o2)C1c1cccc(Br)c1 (stereo unspecified)	NR2E3 ag-2 36 | NR2E3 agonist cf 36 | PPARg-NCOR2 ag 34
CCOc1ccc(NC(=O)CN2C(=O)NC(CCc3ccccc3)C2=O)cc1OCC (stereo unspecified)	none (no result: NR2E3 ag-2)
O=C(O)CCCCC1SCC2NC(=O)NC21 (stereo unspecified)	NR2E3 ag-2 38 | NR2E3 agonist cf inactive | PPARg-NCOR2 ag 25
O=C(/C=C/c1ccco1)NC(=S)Nc1ccc(C(=O)O)cc1	NR2E3 ag-2 20 | NR2E3 agonist cf inactive | PPARg-NCOR2 ag inactive
CCOC(=O)C1=C(CBr)NC(=O)NC1C (stereo unspecified)	none
O=C(Nc1nc(-c2ccccc2)cs1)Nc1ccc(F)cc1F	none
Cc1ccc(S(=O)(=O)N2CCOC2CNC(=O)C(=O)NCCc2ccc(S(N)(=O)=O)cc2)cc1 (stereo unspecified)	JMJD2C inh 61
CCOc1ccc(Br)cc1C(=O)Nc1ccc(C(=O)NCC(C)C)cc1	NR2E3 ag-2 33.7 | NR2E3 agonist cf 32.7 | PPARg-NCOR2 ag 38.0
O=C(CSc1ncnc2c1oc1ccccc12)Nc1ccccc1C(F)(F)F	NR2E3 ag-2 44.0 | NR2E3 agonist cf 70.2 | PPARg-NCOR2 ag 74.2
Cn1cc(C(=O)c2ccc(Cl)cc2Cl)cc1C(=O)N/N=C(\N)COc1ccccc1	none
CC1CC1C(=O)N1CCN(S(=O)(=O)c2cccc(F)c2)CC1 (stereo unspecified)	none
CCCCC1=CC2=C(c3ccco3)C(=O)C(C)(OC(=O)c3ccc(OC)cc3)C(=O)C2=CN1Cc1ccc2c(c1)OCO2 (stereo unspecified)	NR2E3 ag-2 23.0 (no result: proKLK7 act, ADAM17 inh, ADAM10 inh) | NR2E3 agonist cf inactive | PPARg-NCOR2 ag inactive
Nc1ccc2c(c1)C(=O)C(=O)c1ccccc1-2	NR2E3 ag-2 20 | NR2E3 agonist cf inactive | PPARg-NCOR2 ag 48
COc1ccc(NC(=S)N(Cc2ccccn2)Cc2ccccc2Cl)cc1	none
CC1Cc2nc(SCC(=O)Nc3nccs3)n(C)c(=O)c2S1 (stereo unspecified)	NR2E3 ag-2 21.4 | NR2E3 agonist cf inactive | PPARg-NCOR2 ag inactive
CCN(c1ccccc1)S(=O)(=O)c1ccc(Cl)c(NC(=O)COC(=O)c2cc(O)c3ccccc3c2O)c1	none (no result: NR2E3 ag-1, proKLK7 act, ADAM17 inh, ADAM10 inh)
O=C(Nc1ccc(Cl)cn1)c1ccc2[nH]c(=O)c(=O)[nH]c2c1	none
Cc1ccc(CNC(=O)c2c(-c3ccccc3)sc3ccccc23)o1	none (no result: NR2E3 ag-2)
COCCCN1C(=O)C(O)=C(C(=O)c2ccc(C)o2)C1c1cccc(Br)c1 (stereo unspecified)	NR2E3 ag-2 44.9 | NR2E3 agonist cf 20.0 | PPARg-NCOR2 ag 19.8
